Source: PubChem BioAssay
Shown are actives, neighbours in structure and some others; about 2.2% of the full set was active somewhere.
CHRM1 agonist: agonists of human M1 muscarinic receptor | activation, % at 3 µM | CHO-K1 hM1, Fluo-8 calcium fluorescence, agonist mode; 0% DMSO, 100% acetylcholine EC100 | P11229 | 0.33% of 360,000 active;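 active = activation above the run's mean compound activation plus 3 SD, cut at about 16% in these data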;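 also: peak over basal fluorescence ratio within a 140 s kinetic read after compound addition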
Target sequence (P11229 whole entry, looked up): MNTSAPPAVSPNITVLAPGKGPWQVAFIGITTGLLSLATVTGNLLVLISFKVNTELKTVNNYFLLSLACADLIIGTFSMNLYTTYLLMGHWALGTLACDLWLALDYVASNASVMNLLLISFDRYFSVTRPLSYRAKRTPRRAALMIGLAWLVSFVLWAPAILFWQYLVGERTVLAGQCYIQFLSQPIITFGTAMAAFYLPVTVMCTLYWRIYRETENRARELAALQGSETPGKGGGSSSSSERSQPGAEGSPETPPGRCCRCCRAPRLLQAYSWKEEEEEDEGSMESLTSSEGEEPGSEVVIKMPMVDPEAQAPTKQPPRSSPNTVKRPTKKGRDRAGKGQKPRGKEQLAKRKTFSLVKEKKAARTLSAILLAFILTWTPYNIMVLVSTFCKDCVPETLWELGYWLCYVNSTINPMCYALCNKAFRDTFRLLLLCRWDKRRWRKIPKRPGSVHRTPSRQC
CHRM1 antagonist: blocks human M1 muscarinic receptor. 1.3% of 360,000 active. inhibition, % at 3 µM. AID 588852. P11229. CHO-K1 hM1, Fluo-8 calcium fluorescence, ACh EC80 antagonist;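 active = percent inhibition above its own plate's cutoff, namely the mean of that plate's compound wells plus 3 SD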;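 also: peak over basal fluorescence ratio during 140 s after agonist addition; 0% = ACh EC80 plus DMSO and 100% = DMSO alone without agonist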
CHRM5 agonist: CHRM5 agonism in calcium assay; AID 624037; P08912; 0.19% of 360,000 active; activation, % at 3 µM; CHO-K1 hM5 cells, Fluo-8 calcium fluorescence; 0% DMSO wells, 100% maximal acetylcholine response;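 active = activation above the run's mean over test compounds plus 3 SD, cut at about 23% in these data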;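 also: signal is peak over basal fluorescence ratio across the kinetic read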
M1 PAM: positive allosteric modulators of human M1 muscarinic receptor. P11229. CHO-K1 hM1, Fluo-8 calcium fluorescence, ACh EC20; 0% = ACh EC20, 100% = maximal ACh. activation, % at 3 µM. 0.088% of 360,000 active; in the data active = activation above about 19%, passing the limit was not always enough
M5 PAM: positive allosteric modulators of human muscarinic M5 receptor | P08912 | CHO-K1 hM5, Fluo-8 calcium, ACh EC20 PAM; 0% = ACh EC20, 100% = ACh EC100 | activation, % at 3 µM | 0.3% of 360,000 active;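 active = activation above the run cutoff, the mean activation of all test compounds plus 3 SD, cut at about 18% in these data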
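Assay system: CHO-K1 hM5 cells / Incubation: Fluo-8 loading 80 min at 37 °C plus 30 min room temperature / Technique: Fluo-8 calcium dye fluorescence, kinetic read / Repeats: single replicate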
CHRM5 antagonist: antagonists of human muscarinic M5 receptor (CHRM5). inhibition, % at 3 µM. CHO-hM5 cells, Fluo-8 calcium fluorescence, ACh EC80. P08912. 0.59% of 360,000 active;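 active = inhibition above a per-plate cutoff, the mean of that plate's test compounds plus 3 SD, cut at about 27% in these data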;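 also: 0% = acetylcholine EC80 with DMSO and 100% = DMSO without agonist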
The depositor's hits bear a star; . = no result shown.

SMILES | CHRM1 agonist | CHRM1 antagonist | CHRM5 agonist | M1 PAM | M5 PAM | CHRM5 antagonist
COc1cc(CN2CC=C(c3ccc(F)cc3)CC2)cc(OC)c1 | -10 | 31* | -1 | -25 | -5 | -6
CC(CC(C)(C)N1CC1)=NO | -5 | -8 | 1 | 2 | 2 | -6
COC(=O)C1=CO[C@@H](C)[C@@H]2CN(CCc3c[nH]c4ccccc34)CC[C@H]12 | 2 | 4 | -5 | -14 | -24 | 49*
Cc1c(N=Cc2c(O)n(CCc3ccccc3)c(=O)[nH]c2=O)c(=O)n(-c2ccccc2)n1C | -4 | 10 | -6 | -8 | -5 | 4
CCOc1ccc(-c2cc(C)[n+](CCc3ccc(OC)c(OC)c3)c(-c3ccc(OCC)cc3)c2)cc1 | -8 | -4 | -9 | -2 | -14 | 14
Cc1[nH]c2ccc(OC(F)(F)F)cc2c1CCNCc1ccc(Cl)cc1 | -2 | 2 | 3 | 10 | 2 | 9
FC(F)(F)c1cccc(NC2=NCCS2)c1 | -5 | 4 | 0 | -7 | -3 | -2
COc1cc(C)c(CN2CC=C(c3ccc(F)cc3)CC2)cc1C | -9 | 4 | -3 | -8 | -4 | 1
O=C(c1ccc2c(c1)OCO2)C1CCCN(Cc2c(F)cccc2Cl)C1 (stereo unspecified) | -5 | 92* | -8 | -23 | -1 | -8
Cc1cc(-c2ccccc2)cc(-c2ccccc2)[n+]1CCc1ccccc1 | -10 | 60* | -9 | -25 | -28 | 18
O=C(Nc1cccc(Cl)c1)N1C[C@H]2C[C@@H](C1)c1cccc(=O)n1C2 | -4 | 4 | 3 | 0 | -3 | 6
C[C@H]1COc2cc(N3CCN(C)CC3)ccc2S(=O)(=O)N1 | . | . | -1 | . | -10 | 9
O=C(c1ccc2c(c1)OCO2)C1CCCN(CC2CCCCC2)C1 (stereo unspecified) | -15 | 42* | -11 | -37 | -11 | 8
C[C@]12CCC3C(CC[C@H]4C[C@@H](O)CC[C@]34C)C1CC[C@@]2(O)C(F)(F)F (stereo partly specified) | -5 | 1 | -1 | -16 | -4 | 10
COc1c(C)cc(C(=O)C2CCCN(C3CCOCC3)C2)cc1C (stereo unspecified) | -4 | 55* | -17 | -17 | -20 | 12
COC(=O)C1=C(c2ccc(OCc3ccccc3)cc2)C[C@@H]2CC[C@H]1N2C(=O)NCCc1ccc(F)cc1 | -6 | 4 | 2 | -8 | -3 | 3
O=S(=O)(c1cccc2ccccc12)N1Cc2ccccc2-n2nncc2C1 | 3 | -1 | 2 | -6 | -5 | 10
COc1cc(/C=C/[N+](=O)[O-])ccc1O | -2 | 7 | 10 | 2 | 11 | -8
CCCCCSc1cc(OC)c(CCNC)cc1OC | -8 | 36* | -11 | -20 | -14 | 9
Cc1ncc(CN2CCCC(C(=O)c3ccc(C(C)(C)C)cc3)C2)s1 (stereo unspecified) | -10 | 87* | -5 | -30 | -19 | 29*
CN1C(=O)C(=Cc2ccccc2OS(=O)(=O)c2ccccc2)C(=O)N(C)C1=O | -3 | -9 | -7 | 13 | -2 | 10
COC1C(C)OC(OC2CC(C)(O)Cc3cc4c(c(O)c32)C(=O)c2c(O)cc3c(c2C4=O)OC2OC3(C)C(O)C(N(C)C)C2O)C(OC)C1(C)OC (stereo unspecified) | 11 | -6 | 30* | -3 | -19 | 15
C[N+](C)(N)CCOC(=O)C(O)(c1ccccc1)C1CCCCC1 (stereo unspecified) | -8 | 100* | -20 | -26 | -30 | 99*
CC12C=CC(=O)C=C1CC(O)C1C2CCC2(C)C1CCC2(C)O (stereo unspecified) | 3 | -16 | -1 | 17 | 6 | 13
OC(c1ccccc1)(c1ccc(Cl)cc1)C1CN2CCC1CC2 (stereo unspecified) | -5 | 100* | -18 | -24 | -32 | 60*
SMILES | CHRM1 agonist | CHRM1 antagonist | CHRM5 agonist | M1 PAM | M5 PAM | CHRM5 antagonist
COC(=O)N(c1ccccc1)P(=O)(Oc1ccccc1)Oc1ccccc1 | -4 | -2 | -5 | 3 | -7 | 2
O=c1[nH]c(=O)n(C2CCCCC2)c(O)c1/C=C/C=Nc1ccccc1 | 18* | 1 | 28* | -2 | -8 | 14
CSc1ccc(C(=O)C2CCCN(Cc3cnc(SC)nc3)C2)cc1 (stereo unspecified) | -10 | -1 | -8 | -11 | -3 | 6
CC(CC(C#N)(c1ccccc1)c1ccccc1)N(C)C (stereo unspecified) | -14 | 102* | -6 | -35 | -23 | 99*
CC(C)c1ccc(N2C(=O)NC(=O)/C(=C\c3cnc(-c4ccccc4)nc3)C2=O)cc1 | -3 | 4 | 0 | 26* | 3 | -8
CS(=O)(=O)c1ccc(C2=C(CNC(=O)c3cccs3)[C@H]3CC[C@@H](C2)N3CCOc2ccccc2)cc1 | -11 | 35* | -4 | -25 | -14 | 9
O=C(c1ccc(C(F)(F)F)cc1)C1CCCN(Cc2ccc(CO)o2)C1 (stereo unspecified) | -7 | 61* | -17 | -26 | -1 | -2
CCC(C)N1CCN(C(=O)Cc2ccccc2)CC1 (stereo unspecified) | -6 | 41* | -8 | -20 | -11 | -1
CC[n+]1c(/C=C/N(C)c2ccccc2)sc2ccc(Cl)cc21 | -7 | 64* | -6 | -33 | -1 | 3
Cc1cccc(CN2CCCC(C(=O)c3ccc4c(c3)OCO4)C2)n1 (stereo unspecified) | -13 | 33* | -6 | -32 | -3 | 3
CC[n+]1c(/C=C/C=C/c2ccc(N(C)C)cc2)sc2ccccc21 | 3 | 69* | -2 | -23 | -30 | 51*
C[C@@H]1CN([C@H](C)CO)C(=O)CCCn2nncc2CO[C@@H]1CN(C)C(=O)Oc1ccc2ccccc2c1 | -8 | -7 | -2 | 2 | 2 | -1
Cc1c(C)c2ccc(OCC(=O)N3C[C@H]4C[C@@H](C3)c3cccc(=O)n3C4)cc2oc1=O | 1 | -1 | -1 | 10 | -2 | 4
OCC[N+]12CCC(CC1)C(C(O)(c1ccccc1)c1ccccc1)C2 (stereo unspecified) | -9 | 30 | -18 | -17 | -9 | 6
Cc1ccccc1-c1ccc2n1Cc1cnnn1-c1ccccc1-2 | -2 | 0 | -3 | 0 | -11 | 6
Oc1ccc(Cl)c(Cl)c1Cl | -2 | 24* | 1 | -23 | -16 | 7
